Assay results taken from ChEMBL document CHEMBL3352511, “Pyrrole-3-carboxamides as potent and selective JAK2 inhibitors” (Bioorg Med Chem, 2014).
≈ marks a conversion by molar mass, not a printed value. Calls of active or inactive are those of the source. The rule behind the calls is not given here.

Key:
[1] = target: JAK3/JAK1 (Homo sapiens) (UniProt P52333+P23458); experiment: Inhibition of JAK1/3-induced STAT5 phosphorylation in IL-2-activated human DERL7 cells at 10 uM after 2 hrs by SDS-PAGE analysis; assay type: cell-based
Outline: (§1)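 DERL-7 cells were kept in RPMI 1640 with 10% FBS and 20 ng/ml human IL-2, then starved 18 h. Compound was applied for 2 h, followed by IL-2 stimulation (20 ng/ml, 15 min, 37 °C). Cold-PBS-washed cells were lysed in RIPA. Lysates were resolved by SDS-PAGE and western blotted for P-STAT5 and total STAT5, with ECL detection.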

[2] = test system: Mus musculus; experiment: Toxicity in human SET2 cells xenografted SCID mouse assessed as reversible body weight loss at 15 mg/kg, po bid for 10 consecutive days; assay type: organism-based; design: dose 15 mg/kg, route oral; conditions: in vivo
Outline: (§2)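 SET-2 xenografts (10^7 cells s.c.) in irradiated female SCID mice, seven per study, dosed orally from 100-200 mm³ tumours, with 0.5% methocel vehicle controls. Body weight loss recorded at end of treatment.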

[3] = Antiproliferative activity against human DERL7 cells after 72 hrs by Cell Titer-Glo assay; assay type: functional, cell-based; conditions: DERL7, 72 h
[4] = test system: Mus musculus; experiment: Toxicity in human SET2 cells xenografted SCID mouse assessed as reversible body weight loss at 50 mg/kg, po bid administered as 5 days on 5 days off for 3 cycles; assay type: organism-based; design: dose 50 mg/kg, route oral; conditions: in vivo, 120 h; outline: as §2
[5] = target: Dual specificity tyrosine-phosphorylation-regulated kinase 1B (Homo sapiens) (UniProt Q9Y463); experiment: Inhibition of human DYRK1B at 0.1 uM
Sequence of Dual specificity tyrosine-phosphorylation-regulated kinase 1B (Homo sapiens) (Q9Y463 whole entry, looked up): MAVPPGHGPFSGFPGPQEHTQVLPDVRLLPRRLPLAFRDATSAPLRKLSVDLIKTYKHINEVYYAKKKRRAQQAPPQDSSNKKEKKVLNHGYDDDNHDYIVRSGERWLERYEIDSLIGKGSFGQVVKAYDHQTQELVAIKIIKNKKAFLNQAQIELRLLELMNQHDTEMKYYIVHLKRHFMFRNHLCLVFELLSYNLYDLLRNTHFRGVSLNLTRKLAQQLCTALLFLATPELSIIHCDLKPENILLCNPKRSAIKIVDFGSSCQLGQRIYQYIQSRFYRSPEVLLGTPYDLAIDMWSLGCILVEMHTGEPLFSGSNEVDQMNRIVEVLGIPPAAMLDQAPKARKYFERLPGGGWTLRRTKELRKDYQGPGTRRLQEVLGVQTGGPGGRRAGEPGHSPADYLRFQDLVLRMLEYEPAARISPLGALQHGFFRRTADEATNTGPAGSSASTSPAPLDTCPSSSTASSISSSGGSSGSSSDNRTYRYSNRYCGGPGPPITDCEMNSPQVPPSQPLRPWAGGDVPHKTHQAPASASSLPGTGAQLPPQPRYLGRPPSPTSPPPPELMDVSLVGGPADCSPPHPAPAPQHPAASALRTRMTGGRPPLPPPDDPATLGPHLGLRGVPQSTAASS
Outline: (§3)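 KINOMEscan active-site-directed competition binding panel of 442 human kinases, compound tested at 0.1 µM. Primary screen results expressed as % Ctrl, where lower values mean stronger binding.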

[6] = Half life in Balb nu/nu mouse at 10 mg/kg, po; assay type: ADME, organism-based; design: dose 10 mg/kg, route oral; conditions: in vivo
Outline: (§4)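 Overnight-fasted male Nu/Nu mice, single oral dose in 0.5% methocel, three mice. Saphenous vein blood taken at predose, 0.083, 0.5, 1, 6 and 24 h. Plasma obtained by centrifugation at 10,000g, 3 min, 4 °C, stored at -80 °C, then analysed by LC/MS/MS.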

[7] = test system: SET-2; experiment: Inhibition of STAT5 phosphorylation in human SET2 cells xenografted in SCID mouse assessed as tumor growth inhibition at 50 mg/kg, po as single dose measured up to 12 hrs post treatment; assay type: functional, organism-based; design: dose 50 mg/kg
Outline: (§5)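 SET-2 s.c. xenografts in irradiated female SCID mice were given one oral dose. Tumours were collected at several post-treatment times, 3 animals per time. Tumour lysates were western blotted for P-STAT5 and P-STAT3, with GAPDH as loading control.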

[8] = test system: DERL7; experiment: Effect on total STAT5 level in IL-2-activated human DERL7 cells at 0.08 to 10 uM after 2 hrs by SDS-PAGE analysis; assay type: functional, cell-based; outline: as §1
[9] = AUC(infinity) in Balb nu/nu mouse at 10 mg/kg, po; assay type: ADME, organism-based; design: time infinity, dose 10 mg/kg, route oral; conditions: plasma; outline: as §4
[10] = test system: SET-2; experiment: Inhibition of STAT5 phosphorylation in human SET2 cells xenografted in SCID mouse assessed as tumor growth inhibition at 30 mg/kg, po as single dose measured at 1 to 3 hrs post treatment; assay type: functional, organism-based; design: dose 30 mg/kg; outline: as §5
[11] = Cmax in Balb nu/nu mouse at 10 mg/kg, po; assay type: ADME, organism-based; design: dose 10 mg/kg, route oral; conditions: in vivo; outline: as §4
[12] = test system: SET-2; experiment: Inhibition of STAT3 phosphorylation in human SET2 cells xenografted in SCID mouse assessed as tumor growth inhibition at 50 mg/kg, po as single dose measured up to 12 hrs post treatment; assay type: functional, organism-based; design: dose 50 mg/kg; outline: as §5
[13] = Clearance in Balb nu/nu mouse at 10 mg/kg, iv; assay type: ADME, organism-based; design: dose 10 mg/kg, route intravenous; conditions: in vivo
Outline: (§6)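 Overnight-fasted male Nu/Nu mice, single intravenous dose in 10% Tween 80 in 5% dextrose, three mice. Saphenous vein blood taken at predose, 0.083, 0.5, 1, 6 and 24 h. Plasma obtained by centrifugation at 10,000g, 3 min, 4 °C, stored at -80 °C, then analysed by LC/MS/MS.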

[14] = test system: SET-2; experiment: Effect on total STAT5 level in human SET2 cells at 0.08 to 10 uM after 2 hrs by SDS-PAGE analysis; assay type: functional, cell-based
Outline: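 SET-2 cells were grown in RPMI 1640 with 10% FBS at 37 °C, 5% CO₂, and exposed to compound or DMSO for 2 h at 37 °C. Cells were washed in cold PBS and lysed in RIPA buffer. Equal lysate amounts went through SDS-PAGE and nitrocellulose transfer, then 5% milk/TBST blocking and overnight 4 °C probing for total STAT3/STAT5 and phospho-STAT, with ECL detection.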

[15] = Oral bioavailability in Balb nu/nu mouse at 10 mg/kg; assay type: ADME, organism-based; conditions: in vivo; outline: as §4
[16] = Solubility of the compound in buffer at pH7; assay type: physicochemical; conditions: pH 7
[17] = Antitumor activity against human SET2 cells xenografted in SCID mouse assessed as tumor growth inhibition at 15 mg/kg, po bid for 10 consecutive days; assay type: functional; conditions: SET-2, read-out: TGI
Outline: (§7)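 Female SCID mice, 5–6 weeks old, given 200 Rads whole-body gamma irradiation, then inoculated s.c. with 10^7 SET-2 cells. Dosing by mouth started at 100-200 mm³ tumours; controls received vehicle (0.5% methocel). Seven animals per study.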

[18] = Antitumor activity against human SET2 cells xenografted in SCID mouse assessed as tumor growth inhibition at 50 mg/kg, po bid administered as 5 days on 5 days off for 3 cycles; assay type: functional; conditions: SET-2, 120 h, read-out: TGI; outline: as §7
[19] = target: Tyrosine-protein kinase JAK2 (Homo sapiens, UniProt O60674, V617F)
Sequence of Tyrosine-protein kinase JAK2 (O60674 whole entry V617F): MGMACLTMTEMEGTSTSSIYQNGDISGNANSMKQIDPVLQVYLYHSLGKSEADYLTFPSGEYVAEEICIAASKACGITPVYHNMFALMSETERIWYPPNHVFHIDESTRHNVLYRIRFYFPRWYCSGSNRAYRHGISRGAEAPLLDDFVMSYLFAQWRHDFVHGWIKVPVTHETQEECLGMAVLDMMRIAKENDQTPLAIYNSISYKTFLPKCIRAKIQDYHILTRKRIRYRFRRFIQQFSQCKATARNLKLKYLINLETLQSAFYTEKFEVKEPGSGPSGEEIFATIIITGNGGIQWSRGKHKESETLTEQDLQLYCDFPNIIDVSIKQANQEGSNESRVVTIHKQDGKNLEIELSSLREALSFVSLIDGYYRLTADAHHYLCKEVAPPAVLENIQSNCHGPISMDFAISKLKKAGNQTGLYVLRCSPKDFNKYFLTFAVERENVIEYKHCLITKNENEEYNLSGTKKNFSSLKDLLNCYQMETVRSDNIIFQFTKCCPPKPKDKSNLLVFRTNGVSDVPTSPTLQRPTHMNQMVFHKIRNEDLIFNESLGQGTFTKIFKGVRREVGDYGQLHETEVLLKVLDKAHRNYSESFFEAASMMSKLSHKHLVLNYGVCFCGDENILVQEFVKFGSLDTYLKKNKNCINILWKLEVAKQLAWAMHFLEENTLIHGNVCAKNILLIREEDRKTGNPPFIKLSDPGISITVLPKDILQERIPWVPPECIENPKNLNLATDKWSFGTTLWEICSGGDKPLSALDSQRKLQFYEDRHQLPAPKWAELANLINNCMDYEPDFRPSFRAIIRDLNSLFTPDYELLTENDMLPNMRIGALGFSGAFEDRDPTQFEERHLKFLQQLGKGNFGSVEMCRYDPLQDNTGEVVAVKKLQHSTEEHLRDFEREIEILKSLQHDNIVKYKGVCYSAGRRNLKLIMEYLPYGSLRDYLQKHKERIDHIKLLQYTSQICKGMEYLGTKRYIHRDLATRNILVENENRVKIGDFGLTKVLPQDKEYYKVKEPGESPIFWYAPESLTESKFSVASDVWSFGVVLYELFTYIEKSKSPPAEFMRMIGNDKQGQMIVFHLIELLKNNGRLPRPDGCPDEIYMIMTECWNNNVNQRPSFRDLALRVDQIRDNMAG

[20] = test system: SET-2; experiment: Inhibition of STAT3 phosphorylation in human SET2 cells xenografted in SCID mouse assessed as tumor growth inhibition at 30 mg/kg, po as single dose measured at 1 to 3 hrs post treatment; assay type: functional, organism-based; design: dose 30 mg/kg; outline: as §5
[21] = Cmax in Balb nu/nu mouse at 10 mg/kg, iv; assay type: ADME, organism-based; design: dose 10 mg/kg, route intravenous; conditions: in vivo; outline: as §6
[22] = target: Dual specificity tyrosine-phosphorylation-regulated kinase 1A (Homo sapiens) (UniProt Q13627); experiment: Inhibition of human DYRK1A at 0.1 uM; outline: as §3
[23] = Volume of distribution at steady state in Balb nu/nu mouse at 10 mg/kg, iv; assay type: ADME, organism-based; design: dose 10 mg/kg, route intravenous; conditions: in vivo, read-out: Vdss; outline: as §6
[24] = target: Dual specificity protein kinase CLK2 (Homo sapiens) (UniProt P49760); experiment: Inhibition of human CLK2 at 0.1 uM; outline: as §3
Sequence of Dual specificity protein kinase CLK2 (Homo sapiens) (P49760 whole entry, looked up): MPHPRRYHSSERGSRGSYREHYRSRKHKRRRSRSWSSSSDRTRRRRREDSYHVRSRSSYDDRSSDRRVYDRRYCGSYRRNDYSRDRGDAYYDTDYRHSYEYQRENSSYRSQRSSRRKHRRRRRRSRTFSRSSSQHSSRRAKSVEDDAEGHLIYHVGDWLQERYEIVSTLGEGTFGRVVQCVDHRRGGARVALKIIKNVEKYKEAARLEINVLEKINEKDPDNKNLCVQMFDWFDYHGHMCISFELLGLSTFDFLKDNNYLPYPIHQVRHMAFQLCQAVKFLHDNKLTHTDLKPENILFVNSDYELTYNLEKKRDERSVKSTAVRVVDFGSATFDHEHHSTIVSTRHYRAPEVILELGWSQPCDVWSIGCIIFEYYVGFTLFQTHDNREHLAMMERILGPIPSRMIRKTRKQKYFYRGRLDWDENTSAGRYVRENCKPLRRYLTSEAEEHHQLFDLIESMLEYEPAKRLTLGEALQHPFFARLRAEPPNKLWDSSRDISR

[25] = Antitumor activity against human SET2 cells xenografted in SCID mouse assessed as tumor growth inhibition at 30 mg/kg, po bid for 10 consecutive days; assay type: functional; conditions: SET-2, read-out: TGI; outline: as §7
[26] = test system: Mus musculus; experiment: Toxicity in human SET2 cells xenografted SCID mouse assessed as reversible body weight loss at 30 mg/kg, po bid for 10 consecutive days measured after 10 days; conditions: in vivo, 240 h

## NC(=O)c1cc(-c2ccnc(N)n2)[nH]c1-c1cc(C(F)(F)F)ccc1Cl
[1]
  inhibition: Active
[2]
  Activity: 2%
[3]
  IC50: 1880 nM
[4]
  Activity: 15%
[5]
  inhibition: 1%
[6]
  half-life: 2.3 h
[7]
  inhibition: Active
[8]
  Activity: inactive
[9]
  AUC(0-inf): 9.5 µM·h
[10]
  inhibition: Active
[11]
  Cmax: 4.2 µM
[12]
  inhibition: Active
[13]
  clearance: 16.2 mL/min/kg
[14]
  Activity: inactive
[15]
  bioavailability: 31%
[16]
  solubility: 159 µM (≈ 60.7 µg/mL)
[17]
  inhibition in vivo at 15 mg/kg: 50%
[18]
  inhibition in vivo at 50 mg/kg: 95%
[19]
  IC50: 480 nM
[20]
  inhibition: Active
[21]
  Cmax: 17.6 µM
[22]
  inhibition: 1%
[23]
  Vd: 0.9 L/kg
[24]
  inhibition: 1%
[25]
  inhibition in vivo at 30 mg/kg: 71%
[26]
  Activity: 6%
